From ChEMBL document CHEMBL1240400, “Comparative in vitro activities of nemonoxacin (TG-873870), a novel nonfluorinated quinolone, and other quinolones against clinical isolates” (2010)
≈ marks a conversion by molar mass, not a printed value.

What was measured:
Type in all cases: functional
[1] = system: Streptococcus agalactiae; assay: Antibacterial activity against Streptococcus agalactiae by broth dilution method
Method in brief: (§1)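 Streptococci were tested by CLSI broth microdilution in Mueller-Hinton broth with 3% lysed horse blood, seeded from a 0.5 McFarland suspension. Incubated overnight at 35°C in ambient air, with quality control strains in each run. MIC taken over a per-agent dilution range.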

[2] = system: Staphylococcus aureus; assay: Antibacterial activity against ciprofloxacin susceptible and methicillin resistant Staphylococcus aureus by broth dilution method
Method in brief: (§2)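 Clinical isolates tested by CLSI broth microdilution in panels holding serial twofold drug dilutions in cation-adjusted Mueller-Hinton broth. Final inoculum 5 × 10^5 CFU/ml was made from a 0.5 McFarland suspension. Plates were incubated overnight at 35°C in ambient air, and the MIC was read as the lowest concentration inhibiting growth. Quality control strains were included in each run.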

[3] = system: Enterococcus faecalis; assay: Antibacterial activity against Enterococcus faecalis by broth dilution method
[4] = system: Streptococcus pyogenes; assay: Antibacterial activity against Streptococcus pyogenes by broth dilution method; method in brief: as §1
[5] = system: Staphylococcus epidermidis; assay: Antibacterial activity against methicillin resistant coagulase negative Staphylococcus epidermidis by broth dilution method
[6] = system: Enterococcus faecium; assay: Antibacterial activity against Enterococcus faecium by broth dilution method; method in brief: as §2
[7] = system: Enterococcus faecalis; assay: Antibacterial activity against vancomycin resistant Enterococcus faecalis by broth dilution method
[8] = system: Staphylococcus; assay: Antibacterial activity against methicillin resistant coagulase negative Staphylococcus by broth dilution method
[9] = system: Staphylococcus aureus; assay: Antibacterial activity against methicillin susceptible Staphylococcus aureus by broth dilution method
[10] = system: Streptococcus pneumoniae; assay: Antibacterial activity against Levofloxacin susceptible Streptococcus pneumoniae by broth dilution method
Method in brief: (§3)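 Streptococcus pneumoniae clinical isolates tested by CLSI broth microdilution. A 0.5 McFarland suspension was diluted into Mueller-Hinton broth with 3% lysed horse blood, then tested against serial drug dilutions. Plates were incubated overnight at 35°C in ambient air, and the MIC was read as the lowest inhibitory concentration. Quality control strains were included in each run.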

[11] = system: Streptococcus viridans; assay: Antibacterial activity against Streptococcus viridans by broth dilution method; method in brief: as §1
[12] = system: Staphylococcus aureus; assay: Antibacterial activity against ciprofloxacin and methicillin resistant Staphylococcus aureus by broth dilution method; method in brief: as §2
[13] = system: Streptococcus pneumoniae; assay: Antibacterial activity against Levofloxacin resistant Streptococcus pneumoniae by broth dilution method; method in brief: as §3
[14] = system: Enterococcus faecium; assay: Antibacterial activity against vancomycin resistant Enterococcus faecium by broth dilution method; method in brief: as §2
[15] = system: Enterobacter cloacae; assay: Antibacterial activity against Enterobacter cloacae by broth dilution method
[16] = system: Proteus mirabilis; assay: Antibacterial activity against Proteus mirabilis by broth dilution method
[17] = system: Escherichia coli; assay: Antibacterial activity against ciprofloxacin susceptible Escherichia coli by broth dilution method
Method in brief: (§4)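 Broth microdilution per CLSI in panels spanning a dilution range of each agent. Cation-adjusted Mueller-Hinton broth, final inoculum 5 × 10^5 CFU/ml from a 0.5 McFarland suspension. Incubated overnight at 35°C in ambient air, with quality control strains in each run. MIC reported; values at or below the lowest concentration tested are given as that concentration.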

[18] = system: Acinetobacter baumannii; assay: Antibacterial activity against Acinetobacter baumannii by broth dilution method; method in brief: as §4
[19] = system: Escherichia coli; assay: Antibacterial activity against ciprofloxacin resistant Escherichia coli by broth dilution method; method in brief: as §2
[20] = system: Citrobacter freundii; assay: Antibacterial activity against Citrobacter freundii by broth dilution method; method in brief: as §4
[21] = system: Klebsiella pneumoniae; assay: Antibacterial activity against Klebsiella pneumoniae by broth dilution method; method in brief: as §4
[22] = system: Haemophilus influenzae; assay: Antibacterial activity against Haemophilus influenzae by broth dilution method
Method in brief: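 Broth microdilution per CLSI using Haemophilus Test Medium broth, seeded from a 0.5 McFarland suspension. Incubated overnight at 35°C in ambient air, with quality control strains in each run. MIC read against a tested dilution range; values at the low limit are given as the lowest concentration.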

[23] = system: Pseudomonas aeruginosa; assay: Antibacterial activity against Pseudomonas aeruginosa by broth dilution method

Structure (SMILES): CN[C@H](CC(C)C)C(=O)N[C@H]1C(=O)N[C@@H](CC(N)=O)C(=O)N[C@H]2C(=O)N[C@H]3C(=O)N[C@H](C(=O)N[C@H](C(=O)O)c4cc(O)cc(O)c4-c4cc3ccc4O)[C@H](O)c3ccc(c(Cl)c3)Oc3cc2cc(c3O[C@@H]2O[C@H](CO)[C@@H](O)[C@H](O)[C@H]2O[C@H]2C[C@](C)(N)[C@H](O)[C@H](C)O2)Oc2ccc(cc2Cl)[C@H]1O [VANCOMYCIN]
- MIC [1]: 0.5 µg/mL (≈ 0.345 µM)
- MIC50 [1]: 0.5 µg/mL (≈ 0.345 µM)
- MIC90 [1]: 1 µg/mL (≈ 0.69 µM)
- MIC50 [2]: 1 µg/mL (≈ 0.69 µM)
- MIC90 [2]: 1 µg/mL (≈ 0.69 µM)
- MIC50 [3]: 2 µg/mL (≈ 1.38 µM)
- MIC90 [3]: > 16 µg/mL
- MIC50 [4]: 0.5 µg/mL (≈ 0.345 µM)
- MIC90 [4]: 0.5 µg/mL (≈ 0.345 µM)
- MIC50 [5]: 2 µg/mL (≈ 1.38 µM)
- MIC90 [5]: 2 µg/mL (≈ 1.38 µM)
- MIC50 [6]: 8 µg/mL (≈ 5.52 µM)
- MIC90 [6]: > 16 µg/mL
- MIC50 [7]: 2 µg/mL (≈ 1.38 µM)
- MIC90 [7]: > 16 µg/mL
- MIC50 [8]: 2 µg/mL (≈ 1.38 µM)
- MIC90 [8]: 2 µg/mL (≈ 1.38 µM)
- MIC50 [9]: 1 µg/mL (≈ 0.69 µM)
- MIC90 [9]: 1 µg/mL (≈ 0.69 µM)
- MIC50 [10]: 0.5 µg/mL (≈ 0.345 µM)
- MIC90 [10]: 0.5 µg/mL (≈ 0.345 µM)
- MIC [11]: 0.5 µg/mL (≈ 0.345 µM)
- MIC50 [11]: 0.5 µg/mL (≈ 0.345 µM)
- MIC90 [11]: 1 µg/mL (≈ 0.69 µM)
- MIC50 [12]: 2 µg/mL (≈ 1.38 µM)
- MIC90 [12]: 2 µg/mL (≈ 1.38 µM)
- MIC50 [13]: 0.5 µg/mL (≈ 0.345 µM)
- MIC90 [13]: 0.5 µg/mL (≈ 0.345 µM)
- MIC50 [14]: 8 µg/mL (≈ 5.52 µM)
- MIC90 [14]: > 16 µg/mL

Structure (SMILES): CN(C)c1cc(NC(=O)CNC(C)(C)C)c(O)c2c1C[C@H]1C[C@H]3[C@H](N(C)C)C(O)=C(C(N)=O)C(=O)[C@@]3(O)C(O)=C1C2=O [TIGECYCLINE]
- MIC50 [15]: 0.5 µg/mL (≈ 0.854 µM)
- MIC90 [15]: 2 µg/mL (≈ 3.41 µM)
- MIC50 [16]: 2 µg/mL (≈ 3.41 µM)
- MIC90 [16]: 4 µg/mL (≈ 6.83 µM)
- MIC50 [17]: 0.25 µg/mL (≈ 0.427 µM)
- MIC90 [17]: 0.5 µg/mL (≈ 0.854 µM)
- MIC [1]: 0.03 µg/mL (≈ 0.0512 µM)
- MIC50 [1]: 0.03 µg/mL (≈ 0.0512 µM)
- MIC90 [1]: 0.06 µg/mL (≈ 0.102 µM)
- MIC50 [18]: 1 µg/mL (≈ 1.71 µM)
- MIC90 [18]: 2 µg/mL (≈ 3.41 µM)
- MIC50 [2]: 0.25 µg/mL (≈ 0.427 µM)
- MIC90 [2]: 0.25 µg/mL (≈ 0.427 µM)
- MIC50 [3]: 0.25 µg/mL (≈ 0.427 µM)
- MIC90 [3]: 0.25 µg/mL (≈ 0.427 µM)
- MIC50 [4]: 0.03 µg/mL (≈ 0.0512 µM)
- MIC90 [4]: 0.06 µg/mL (≈ 0.102 µM)
- MIC50 [5]: 0.25 µg/mL (≈ 0.427 µM)
- MIC90 [5]: 0.5 µg/mL (≈ 0.854 µM)
- MIC50 [6]: 0.06 µg/mL (≈ 0.102 µM)
- MIC90 [6]: 0.12 µg/mL (≈ 0.205 µM)
- MIC50 [7]: 0.25 µg/mL (≈ 0.427 µM)
- MIC90 [7]: 0.25 µg/mL (≈ 0.427 µM)
- MIC50 [8]: 0.25 µg/mL (≈ 0.427 µM)
- MIC90 [8]: 0.5 µg/mL (≈ 0.854 µM)
- MIC50 [9]: 0.12 µg/mL (≈ 0.205 µM)
- MIC90 [9]: 0.25 µg/mL (≈ 0.427 µM)
- MIC50 [19]: 0.25 µg/mL (≈ 0.427 µM)
- MIC90 [19]: > 8 µg/mL
- MIC [10]: 0.08 µg/mL (≈ 0.137 µM)
- MIC50 [10]: 0.03 µg/mL (≈ 0.0512 µM)
- MIC90 [10]: 0.06 µg/mL (≈ 0.102 µM)
- MIC [20]: 0.25 µg/mL (≈ 0.427 µM)
- MIC50 [20]: 0.25 µg/mL (≈ 0.427 µM)
- MIC90 [20]: 0.5 µg/mL (≈ 0.854 µM)
- MIC50 [11]: 0.06 µg/mL (≈ 0.102 µM)
- MIC90 [11]: 0.12 µg/mL (≈ 0.205 µM)
- MIC50 [21]: 0.5 µg/mL (≈ 0.854 µM)
- MIC90 [21]: 1 µg/mL (≈ 1.71 µM)
- MIC50 [12]: 0.25 µg/mL (≈ 0.427 µM)
- MIC90 [12]: 0.5 µg/mL (≈ 0.854 µM)
- MIC50 [22]: 0.5 µg/mL (≈ 0.854 µM)
- MIC90 [22]: 1 µg/mL (≈ 1.71 µM)
- MIC50 [13]: 0.06 µg/mL (≈ 0.102 µM)
- MIC90 [13]: 0.06 µg/mL (≈ 0.102 µM)
- MIC50 [14]: 0.06 µg/mL (≈ 0.102 µM)
- MIC90 [14]: 0.12 µg/mL (≈ 0.205 µM)
- MIC50 [23]: 8 µg/mL (≈ 13.7 µM)
- MIC90 [23]: > 8 µg/mL
